Data from ChEMBL document CHEMBL1124270, “Quinolone antibacterial agents. Synthesis and structure-activity relationships of 8-substituted quinoline-3-carboxylic acids and 1,8-naphthyridine-3-carboxylic acids” (1988).
≈ marks a conversion by molar mass, not a printed value.

Tests used:
Type in all cases: functional
Mus musculus [1] = assay: In vivo potency against Escherichia coli vogel using mouse protection assay when given subcutaneously; details: sc, read-out: PD50
Streptococcus pneumoniae [2] = assay: In vivo potency against Streptococcus pneumoniae using mouse protection assay following s.c. administration.; details: sc, read-out: PD50
Streptococcus pneumoniae [3] = assay: In vivo potency against Streptococcus pneumoniae using mouse protection assay following p.o. administration.; details: po, read-out: PD50
Escherichia coli [4] = assay: Minimum inhibitory concentration against Escherichia coli vogel in vitro.
Klebsiella pneumoniae = assay: Minimum inhibitory concentration against Klebsiella pneumoniae MGH-2 in vitro.
Staphylococcus aureus [5] = assay: Minimum inhibitory concentration against Staphylococcus aureus H228 in vitro.
Staphylococcus aureus [6] = assay: Minimum inhibitory concentration against Staphylococcus aureus UC-76 in vitro.
Staphylococcus aureus [7] = assay: In vivo potency against Staphylococcus aureus using mouse protection assay following p.o. administration.; details: po, read-out: PD50
Staphylococcus aureus [8] = assay: In vivo potency against Staphylococcus aureus using mouse protection assay following s.c. administration.; details: sc, read-out: PD50
Streptococcus pyogenes = assay: Minimum inhibitory concentration against Streptococcus pyogenes C203 in vitro.
Providencia rettgeri = assay: Minimum inhibitory concentration against Providencia rettgeri H1771 in vitro.
Escherichia coli [9] = assay: Minimum concentration needed to produce linear DNA at an intensity relative to oxolinic at 10 ug/mL in Escherichia coli H560 in vitro.
Procedure, shortened: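 DNA gyrase cleavage test, run as previously described: end point is the lowest drug level (µg/mL) that yields linear DNA at a band intensity matching oxolinic acid at 10 µg/mL. Values come from duplicate or triplicate experiments and are stated as accurate to ±50%.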

Mus musculus [10] = assay: In vivo potency against Escherichia coli vogel using mouse protection assay when given perorally; details: po, read-out: PD50
Pseudomonas aeruginosa = assay: Minimum inhibitory concentration against Pseudomonas aeruginosa UI-18 in vitro.
Enterobacter cloacae = assay: Minimum inhibitory concentration against Enterobacter cloacae HA 2646 in vitro.
Streptococcus pneumoniae [11] = assay: Minimum inhibitory concentration against Streptococcus pneumoniae SV-1 in vitro.
Enterococcus faecalis = assay: Minimum inhibitory concentration against Streptococcus faecalis MGH-2 in vitro.
Escherichia coli [12] = assay: Minimum inhibitory concentration against Escherichia coli H560 in vitro.
Mus musculus [13] = assay: In vivo potency against Staphylococcus aureus using mouse protection assay when given orally; details: po, read-out: PD50
Mus musculus [14] = assay: In vivo potency against Streptococcus pneumoniae using mouse protection assay when given orally; details: po, read-out: PD50

| SMILES | ED50 (Mus musculus [1]) [mg/kg] | ED50 (Streptococcus pneumoniae [2]) [mg/kg] | ED50 (Streptococcus pneumoniae [3]) [mg/kg] | MIC (Escherichia coli [4]) [µg/mL] | MIC (Klebsiella pneumoniae) [µg/mL] | MIC (Staphylococcus aureus [5]) [µg/mL] | MIC (Staphylococcus aureus [6]) [µg/mL] | ED50 (Staphylococcus aureus [7]) [mg/kg] | ED50 (Staphylococcus aureus [8]) [mg/kg] | MIC (Streptococcus pyogenes) [µg/mL] | MIC (Providencia rettgeri) [µg/mL] | DNA cleavage conc (gyrase) (Escherichia coli [9]) [µg/mL] | ED50 (Mus musculus [10]) [mg/kg] | MIC (Pseudomonas aeruginosa) [µg/mL] | MIC (Enterobacter cloacae) [µg/mL] | MIC (Streptococcus pneumoniae [11]) [µg/mL] | MIC (Enterococcus faecalis) [µg/mL] | MIC (Escherichia coli [12]) [µg/mL] | ED50 (Mus musculus [13]) [mg/kg] | ED50 (Mus musculus [14]) [mg/kg] |
| --- | --- | --- | --- | --- | --- | --- | --- | --- | --- | --- | --- | --- | --- | --- | --- | --- | --- | --- | --- | --- |
| CCNCC1CCN(c2nc3c(cc2F)c(=O)c(C(=O)O)cn3C2CC2)C1 (configuration not stated) | 1 | 6 | 16 | 0.1 (≈ 0.267 µM) | 0.1 (≈ 0.267 µM) | 0.1 (≈ 0.267 µM) | 0.05 (≈ 0.134 µM) | 62 | 15 | 0.1 (≈ 0.267 µM) | 0.8 (≈ 2.14 µM) | 0.75 | 7 | 0.8 (≈ 2.14 µM) | 0.2 (≈ 0.534 µM) | 0.1 (≈ 0.267 µM) | 0.1 (≈ 0.267 µM) | 0.05 (≈ 0.134 µM) | – | – |
| NCC1CCN(c2nc3c(cc2F)c(=O)c(C(=O)O)cn3C2CC2)C1 (configuration not stated) | – | – | – | 0.1 (≈ 0.289 µM) | 0.1 (≈ 0.289 µM) | 0.2 (≈ 0.577 µM) | 0.006 (≈ 0.0173 µM) | – | – | 0.025 (≈ 0.0722 µM) | 0.4 (≈ 1.15 µM) | 0.5 | 17 | 0.2 (≈ 0.577 µM) | 0.1 (≈ 0.289 µM) | 0.1 (≈ 0.289 µM) | 0.025 (≈ 0.0722 µM) | 0.025 (≈ 0.0722 µM) | 55 | 100 |
| CN(C)CC1CCN(c2cc3c(cc2F)c(=O)c(C(=O)O)cn3C2CC2)C1 (configuration not stated) | 2 | 9 | 18 | 0.1 (≈ 0.268 µM) | 0.2 (≈ 0.536 µM) | 0.1 (≈ 0.268 µM) | 0.1 (≈ 0.268 µM) | 47 | 26 | 0.2 (≈ 0.536 µM) | 0.4 (≈ 1.07 µM) | 0.75 | 4 | 1.6 (≈ 4.28 µM) | 0.1 (≈ 0.268 µM) | 0.1 (≈ 0.268 µM) | 0.2 (≈ 0.536 µM) | 0.1 (≈ 0.268 µM) | – | – |
| O=C(O)c1cn(C2CC2)c2c(F)c(N3CCNCC3)c(F)cc2c1=O | 0.3 | 29 | 59 | 0.1 (≈ 0.286 µM) | 0.1 (≈ 0.286 µM) | 0.4 (≈ 1.15 µM) | 0.1 (≈ 0.286 µM) | 7 | 3 | 0.8 (≈ 2.29 µM) | 0.1 (≈ 0.286 µM) | 0.5 | 0.5 | 0.2 (≈ 0.573 µM) | 0.05 (≈ 0.143 µM) | 0.8 (≈ 2.29 µM) | 0.4 (≈ 1.15 µM) | 0.025 (≈ 0.0716 µM) | – | – |
| CN(C)CC1CCN(c2c(F)cc3c(=O)c(C(=O)O)cn(C4CC4)c3c2F)C1 (configuration not stated) | 1 | 5 | 5 | 0.2 (≈ 0.511 µM) | 0.2 (≈ 0.511 µM) | 0.025 (≈ 0.0639 µM) | 0.025 (≈ 0.0639 µM) | 45 | 20 | 0.05 (≈ 0.128 µM) | 0.8 (≈ 2.04 µM) | 0.1 | 2 | 0.8 (≈ 2.04 µM) | 0.2 (≈ 0.511 µM) | 0.05 (≈ 0.128 µM) | 0.025 (≈ 0.0639 µM) | 0.025 (≈ 0.0639 µM) | – | – |
| CC(C)NCC1CCN(c2c(F)cc3c(=O)c(C(=O)O)cn(C4CC4)c3c2F)C1 (configuration not stated) | 1 | 2 | 7 | 0.1 (≈ 0.247 µM) | 0.2 (≈ 0.493 µM) | 0.05 (≈ 0.123 µM) | 0.013 (≈ 0.0321 µM) | 42 | 12 | 0.05 (≈ 0.123 µM) | 0.4 (≈ 0.987 µM) | 2.8 | 6 | 1.6 (≈ 3.95 µM) | 0.2 (≈ 0.493 µM) | 0.05 (≈ 0.123 µM) | 0.025 (≈ 0.0617 µM) | 0.05 (≈ 0.123 µM) | – | – |
| CN(C)CC1CCN(c2c(F)cc3c(=O)c(C(=O)O)cn(C4CC4)c3c2Cl)C1 (configuration not stated) | 2 | 2 | 2 | 0.1 (≈ 0.245 µM) | 0.1 (≈ 0.245 µM) | 0.013 (≈ 0.0319 µM) | 0.006 (≈ 0.0147 µM) | 61 | 38 | 0.025 (≈ 0.0613 µM) | 0.4 (≈ 0.981 µM) | 1 | 4 | 0.8 (≈ 1.96 µM) | 0.2 (≈ 0.49 µM) | 0.006 (≈ 0.0147 µM) | 0.05 (≈ 0.123 µM) | 0.025 (≈ 0.0613 µM) | – | – |
| NC1CCN(c2nc3c(cc2F)c(=O)c(C(=O)O)cn3C2CC2)C1 (configuration not stated) | 0.6 | 33 | 58 | 0.013 (≈ 0.0391 µM) | 0.025 (≈ 0.0752 µM) | 0.2 (≈ 0.602 µM) | 0.013 (≈ 0.0391 µM) | 7 | 3 | 0.2 (≈ 0.602 µM) | 0.1 (≈ 0.301 µM) | 1 | 2 | 0.05 (≈ 0.15 µM) | 0.05 (≈ 0.15 µM) | 0.2 (≈ 0.602 µM) | 0.2 (≈ 0.602 µM) | 0.006 (≈ 0.0181 µM) | – | – |
| CN(C)CC1CCN(c2nc3c(cc2F)c(=O)c(C(=O)O)cn3C2CC2)C1 (configuration not stated) | 1 | 7 | 7 | 0.05 (≈ 0.134 µM) | 0.2 (≈ 0.534 µM) | 0.1 (≈ 0.267 µM) | 0.05 (≈ 0.134 µM) | 31 | 27 | 0.1 (≈ 0.267 µM) | 0.8 (≈ 2.14 µM) | 0.75 | 2 | 0.4 (≈ 1.07 µM) | 0.1 (≈ 0.267 µM) | 0.05 (≈ 0.134 µM) | 0.2 (≈ 0.534 µM) | 0.05 (≈ 0.134 µM) | – | – |
| CC(C)NCC1CCN(c2nc3c(cc2F)c(=O)c(C(=O)O)cn3C2CC2)C1 (configuration not stated) | 2 | – | – | 0.2 (≈ 0.515 µM) | 0.4 (≈ 1.03 µM) | 0.2 (≈ 0.515 µM) | 0.1 (≈ 0.257 µM) | 35 | 16 | 0.2 (≈ 0.515 µM) | 1.6 (≈ 4.12 µM) | 2.5 | 8 | 0.8 (≈ 2.06 µM) | 0.2 (≈ 0.515 µM) | 0.2 (≈ 0.515 µM) | 0.2 (≈ 0.515 µM) | 0.1 (≈ 0.257 µM) | – | – |
| Cl.Cl.NC1CCN(c2cc3c(cc2F)c(=O)c(C(=O)O)cn3C2CC2)C1 (configuration not stated) | 0.5 | 4 | 43 | 0.025 | 0.1 | 0.1 | 0.025 | 49.5 | – | 0.1 | 0.1 | 0.1 | 3 | 0.1 | 0.025 | 0.05 | 0.1 | 0.006 | – | – |
| CC1COc2c(N3CCC(N)C3)c(F)cc3c(=O)c(C(=O)O)cn1c23.Cl (configuration not stated) | 2 | – | – | 0.4 | 0.4 | 1.6 | 0.1 | – | – | 0.2 | 0.8 | 0.75 | 25 | 0.4 | 0.4 | 0.8 | 1.6 | 0.2 | – | – |
| Cl.NC1CCN(c2c(F)cc3c(=O)c(C(=O)O)cn(C4CC4)c3c2F)C1 (configuration not stated) | 0.2 | 6 | 15 | 0.013 | 0.025 | 0.05 | 0.025 | 7 | 3 | 0.05 | 0.05 | 0.1 | 1 | 0.1 | 0.025 | 0.05 | 0.05 | 0.006 | – | – |
| CN(C)CC1CCN(c2c(F)cc3c(=O)c(C(=O)O)cn(C4CC4)c3c2N)C1.Cl (configuration not stated) | 4 | – | – | 0.4 | 0.8 | 0.2 | 0.1 | 100 | 81 | 0.4 | 0.8 | 5 | 9 | 3.1 | 0.2 | 0.4 | 0.4 | 0.4 | – | – |
| O=C(O)c1cn(C2CC2)c2nc(N3CCNCC3)c(F)cc2c1=O | 0.4 | – | – | 0.05 (≈ 0.15 µM) | 0.1 (≈ 0.301 µM) | 1.6 (≈ 4.81 µM) | 0.4 (≈ 1.2 µM) | 14 | 6 | 1.6 (≈ 4.81 µM) | 0.2 (≈ 0.602 µM) | 1 | 0.7 | 0.2 (≈ 0.602 µM) | 0.1 (≈ 0.301 µM) | 1.6 (≈ 4.81 µM) | 1.6 (≈ 4.81 µM) | 0.05 (≈ 0.15 µM) | – | – |
| O=C(O)c1cn(C2CC2)c2cc(N3CCNCC3)c(F)cc2c1=O [CIPROFLOXACIN] | 0.3 | 19 | > 100 | – | 0.1 (≈ 0.302 µM) | 3.1 (≈ 9.36 µM) | 0.2 (≈ 0.604 µM) | 25 | 5 | 0.8 (≈ 2.41 µM) | 0.1 (≈ 0.302 µM) | – | 1 | 0.4 (≈ 1.21 µM) | – | 1.6 (≈ 4.83 µM) | 0.8 (≈ 2.41 µM) | 0.025 (≈ 0.0754 µM) | – | – |
| Cl.NC1CCN(c2c(F)cc3c(=O)c(C(=O)O)cn(C4CC4)c3c2Cl)C1 (configuration not stated) [CLINAFLOXACIN HYDROCHLORIDE] | 0.6 | 4 | 10 | 0.013 | 0.025 | 0.05 | 0.013 | 13 | 5 | 0.05 | 0.025 | 0.5 | 3 | 0.05 | 0.025 | 0.05 | 0.05 | 0.006 | – | – |
| CCNCC1CCN(c2c(F)cc3c(=O)c(C(=O)O)cn(C4CC4)c3c2F)C1 (configuration not stated) [PD-117558] | 1 | 2 | 3 | 0.05 (≈ 0.128 µM) | 0.1 (≈ 0.255 µM) | 0.025 (≈ 0.0639 µM) | 0.006 (≈ 0.0153 µM) | 59 | 40 | 0.025 (≈ 0.0639 µM) | 0.2 (≈ 0.511 µM) | 0.25 | 4 | 0.4 (≈ 1.02 µM) | 0.1 (≈ 0.255 µM) | 0.025 (≈ 0.0639 µM) | 0.025 (≈ 0.0639 µM) | 0.025 (≈ 0.0639 µM) | – | – |
